Measurements as given in ChEMBL document CHEMBL4033651, “Exploration of flexible phenylpropylurea scaffold as novel cardiac myosin activators for the treatment of systolic heart failure” (Eur J Med Chem, 2017).

What was measured:
Rattus norvegicus [1] = test: Positive inotropic activity in Sprague-Dawley rat heart assessed as fractional shortening at 4 ug/kg/min for 3 mins by echocardiographic analysis (reference value: 38.60 to 55.81%); format: functional
In short: (§1)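 Seven-week-old male Sprague-Dawley rats under 1.5 % isoflurane via nosecone. Drug given through a right internal jugular vein central line. Left ventricular fractional shortening and ejection fraction measured by echocardiography with and without sample, expressed as % increase.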

Bos taurus = organism: Bos taurus; test: Activation of actin-stimulated bovine cardiac myosin S1 fragment ATPase activity in sarcomere at 10 uM after 10 mins by spectrophotometric analysis
In short: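 Bovine cardiac S1 myosin with actin thin filament complex at pCa 6.5, in 20 mM Tris HCl pH 7.5, 15 mM KCl, 6 mM MgCl2, 1 mM ATP. Compound at 10 μM, 10 min at room temperature. Stopped with Cytophos reagent; liberated phosphate read at 650 nm. % activity calculated relative to DMSO negative control, blank-corrected.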

Rattus norvegicus [2] = test: Positive inotropic activity in Sprague-Dawley rat heart assessed as left ventricle fractional shortening at 2 to 16 ug/kg/min for 3 mins by echocardiographic analysis; format: functional; in short: as §1
Rattus norvegicus [3] = test: Positive inotropic activity in Sprague-Dawley rat heart assessed as ejection fraction at 2 to 16 ug/kg/min for 3 mins by echocardiographic analysis; format: functional; in short: as §1
Oryctolagus cuniculus = organism: Oryctolagus cuniculus; test: Activation of actin-stimulated rabbit psoas skeletal muscle myosin S1 fragment ATPase activity at 100 uM after 10 mins by spectrophotometric analysis
In short: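 Rabbit skeletal S1 myosin with actin thin filament complex at pCa 6.5, in 20 mM Tris HCl pH 7.5, 15 mM KCl, 6 mM MgCl2, 1 mM ATP. Compound at single 100 uM dose, 10 min at room temperature. Cytophos stop; phosphate read at 650 nm. % activity versus blank-corrected DMSO control.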

Gallus gallus = organism: Gallus gallus; test: Activation of actin-stimulated chicken gizzard smooth muscle myosin S1 fragment ATPase activity at 100 uM after 10 mins by spectrophotometric analysis
In short: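 Chicken gizzard smooth muscle S1 myosin with actin plus tropomyosin at pCa 6.5, in 20 mM Tris HCl pH 7.5, 15 mM KCl, 6 mM MgCl2, 1 mM ATP. Compound at single 100 uM dose, 10 min at room temperature. Cytophos stop; phosphate read at 650 nm. % activity versus blank-corrected DMSO control.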

Rattus norvegicus [4] = test: Positive inotropic activity in Sprague-Dawley rat heart assessed as heart rate at 4 ug/kg/min for 3 mins by echocardiographic analysis (reference value: 281 to 347 bpm); format: functional
Rattus norvegicus [5] = test: Positive inotropic activity in Sprague-Dawley rat heart assessed as heart rate at 16 ug/kg/min for 3 mins by echocardiographic analysis (reference value: 281 to 347 bpm); format: functional
Rattus norvegicus [6] = test: Positive inotropic activity in Sprague-Dawley rat heart assessed as left ventricular internal diameter end systole at 4 ug/kg/min for 3 mins by echocardiographic analysis (reference value: 2.50 to 4.78 mm); format: functional
In short: (§2)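 Male Sprague-Dawley rats, seven weeks old, anaesthetised with 1.5 % isoflurane given by nosecone. Compound infused through the right internal jugular vein, used as a central venous line. Left ventricular dimensions measured by echocardiography.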

Rattus norvegicus [7] = test: Positive inotropic activity in Sprague-Dawley rat heart assessed as left ventricular internal diameter end systole at 8 ug/kg/min for 3 mins by echocardiographic analysis (reference value: 2.50 to 4.78 mm); format: functional; in short: as §2
Rattus norvegicus [8] = test: Positive inotropic activity in Sprague-Dawley rat heart assessed as left ventricular internal diameter end systole at 16 ug/kg/min for 3 mins by echocardiographic analysis (reference value: 2.50 to 4.78 mm); format: functional; in short: as §2
Rattus norvegicus [9] = test: Positive inotropic activity in Sprague-Dawley rat heart assessed as left ventricular internal diameter end diastole at 4 ug/kg/min for 3 mins by echocardiographic analysis (reference value: 5.66 to 7.80 mm); format: functional; in short: as §2
Rattus norvegicus [10] = test: Positive inotropic activity in Sprague-Dawley rat heart assessed as left ventricular internal diameter end diastole at 8 ug/kg/min for 3 mins by echocardiographic analysis (reference value: 5.66 to 7.80 mm); format: functional; in short: as §2
Rattus norvegicus [11] = test: Positive inotropic activity in Sprague-Dawley rat heart assessed as left ventricular internal diameter end diastole at 16 ug/kg/min for 3 mins by echocardiographic analysis (reference value: 5.66 to 7.80 mm); format: functional
Rattus norvegicus [12] = test: Positive inotropic activity in Sprague-Dawley rat heart assessed as left ventricular posterior wall thickness end systole at 8 ug/kg/min for 3 mins by echocardiographic analysis (reference value: 2.07 to 2.46 mm); format: functional; in short: as §2
Rattus norvegicus [13] = test: Positive inotropic activity in Sprague-Dawley rat heart assessed as left ventricular posterior wall thickness end systole at 16 ug/kg/min for 3 mins by echocardiographic analysis (reference value: 2.07 to 2.46 mm); format: functional; in short: as §2
Rattus norvegicus [14] = test: Positive inotropic activity in Sprague-Dawley rat heart assessed as left ventricular posterior wall thickness end diastole at 4 ug/kg/min for 3 mins by echocardiographic analysis (reference value: 0.88 to 1.54 mm); format: functional; in short: as §2
Rattus norvegicus [15] = test: Positive inotropic activity in Sprague-Dawley rat heart assessed as left ventricular posterior wall thickness end diastole at 8 ug/kg/min for 3 mins by echocardiographic analysis (reference value: 0.88 to 1.54 mm); format: functional; in short: as §2
Rattus norvegicus [16] = test: Positive inotropic activity in Sprague-Dawley rat heart assessed as ejection fraction at 4 ug/kg/min for 3 mins by echocardiographic analysis (reference value: 67.16 to 85.81%); format: functional; in short: as §1
Rattus norvegicus [17] = test: Positive inotropic activity in Sprague-Dawley rat heart assessed as ejection fraction at 8 ug/kg/min for 3 mins by echocardiographic analysis (reference value: 67.16 to 85.81%); format: functional; in short: as §1
Rattus norvegicus [18] = test: Positive inotropic activity in Sprague-Dawley rat heart assessed as fractional shortening at 8 ug/kg/min for 3 mins by echocardiographic analysis (reference value: 38.60 to 55.81%); format: functional; in short: as §1
Rattus norvegicus [19] = test: Effect on hemodynamic parameters in Sprague-Dawley rat heart assessed as end-systolic pressure at 8 ug/kg/min (reference value: 87.48 to 97.85 mmHg); format: functional
Rattus norvegicus [20] = test: Effect on hemodynamic parameters in Sprague-Dawley rat heart assessed as end-diastolic pressure at 8 ug/kg/min (reference value: 7.68 to 9.83 mmHg); format: functional
Rattus norvegicus [21] = test: Effect on hemodynamic parameters in Sprague-Dawley rat heart assessed as end-diastolic pressure at 16 ug/kg/min (reference value: 7.68 to 9.64 mmHg); format: functional
Rattus norvegicus [22] = test: Effect on hemodynamic parameters in Sprague-Dawley rat heart assessed as dPdT max at 8 ug/kg/min (reference value: 4162 to 5214 mmHg/s); format: functional
Rattus norvegicus [23] = test: Effect on hemodynamic parameters in Sprague-Dawley rat heart assessed as dPdT min at 8 ug/kg/min (reference value: -5462 to -4611 mmHg/s); format: functional
Rattus norvegicus [24] = test: Effect on hemodynamic parameters in Sprague-Dawley rat heart assessed as dPdT min at 16 ug/kg/min (reference value: -5462 to -4611 mmHg/s); format: functional
Rattus norvegicus [25] = test: Effect on hemodynamic parameters in Sprague-Dawley rat heart assessed as heart rate at 8 ug/kg/min (reference value: 260 to 322 bpm); format: functional
Rattus norvegicus [26] = test: Effect on hemodynamic parameters in Sprague-Dawley rat heart assessed as heart rate at 16 ug/kg/min (reference value: 274 to 322 bpm); format: functional

SMILES	Activity (Rattus norvegicus [1])	Activity (Bos taurus)	Activity (Rattus norvegicus [2])	Activity (Rattus norvegicus [3])	Activity (Oryctolagus cuniculus)	Activity (Gallus gallus)	Activity (Rattus norvegicus [4])	Activity (Rattus norvegicus [5])	Activity (Rattus norvegicus [6])	Activity (Rattus norvegicus [7])	Activity (Rattus norvegicus [8])	Activity (Rattus norvegicus [9])	Activity (Rattus norvegicus [10])	Activity (Rattus norvegicus [11])	Activity (Rattus norvegicus [12])	Activity (Rattus norvegicus [13])	Activity (Rattus norvegicus [14])	Activity (Rattus norvegicus [15])	Activity (Rattus norvegicus [16])	Activity (Rattus norvegicus [17])	further results
O=C(NCCCc1ccccc1)NCc1ccccc1	45.67%	53.3%	30.04%	18.27%	1.4%	-3.7%	395 bpm	412 bpm	3.03 mm	1.58 mm	1.58 mm	5.57 mm	5.97 mm	5.57 mm	2.68 mm	3.03 mm	1.62 mm	1.49 mm	76.44%	96.1%	Activity (Rattus norvegicus [18]): 73.53%; Activity (Rattus norvegicus [19]): 96.04 mmHg; Activity (Rattus norvegicus [20]): 10.71 mmHg; Activity (Rattus norvegicus [21]): 11.33 mmHg; Activity (Rattus norvegicus [22]): 4644 mmHg/s; Activity (Rattus norvegicus [23]): -5583 mmHg/s; Activity (Rattus norvegicus [24]): -5405 mmHg/s; Activity (Rattus norvegicus [25]): 271 bpm; Activity (Rattus norvegicus [26]): 272 bpm
COC(=O)N1CCN(Cc2cccc(NC(=O)Nc3ccc(C)nc3)c2F)CC1 [OMECAMTIV MECARBIL]	58.9%	58%	20.32%	13.35%	2.8%	-5.5%	368 bpm	367 bpm	2.63 mm	2.33 mm	2.55 mm	6.41 mm	5.97 mm	6.5 mm	2.68 mm	2.77 mm	1.36 mm	1.23 mm	87.85%	89.52%	Activity (Rattus norvegicus [18]): 61.03%; Activity (Rattus norvegicus [19]): 104.3 mmHg; Activity (Rattus norvegicus [20]): 6.21 mmHg; Activity (Rattus norvegicus [21]): 6.46 mmHg; Activity (Rattus norvegicus [22]): 6143 mmHg/s; Activity (Rattus norvegicus [23]): -5547 mmHg/s; Activity (Rattus norvegicus [24]): -6342 mmHg/s; Activity (Rattus norvegicus [25]): 292 bpm; Activity (Rattus norvegicus [26]): 297 bpm
